# Data reported in publication PMC4675651 (Drug Design, Development and Therapy, 2015).
# Entries after “also recorded” stand apart in the source; their conditions may differ. Read-outs that look alike come from different tables or passages of the source.
# Experiments:
# [1] = molecular target: T1, PTP1B (Homo sapiens, UniProt P18031); experiment: PTP1B inhibition measurement; assay type: biochemical
# T1 sequence (P18031 3-277 limits assumed): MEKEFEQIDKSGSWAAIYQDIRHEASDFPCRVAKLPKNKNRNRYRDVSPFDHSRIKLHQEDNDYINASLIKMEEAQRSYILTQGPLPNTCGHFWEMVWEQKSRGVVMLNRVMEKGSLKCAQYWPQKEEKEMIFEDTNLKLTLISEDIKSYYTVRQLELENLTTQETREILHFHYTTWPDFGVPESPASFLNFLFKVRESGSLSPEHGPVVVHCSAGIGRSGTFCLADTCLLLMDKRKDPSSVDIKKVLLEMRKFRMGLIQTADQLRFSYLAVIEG
# Procedure, shortened: (§1)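 Recombinant catalytic domains in pH 7.0 buffer (50 mmol/L MOPS, 100 mmol/L NaCl, 1 mmol/L EDTA, 1 mmol/L DTT, 1 mg/mL BSA). Enzyme preincubated with test compound 5 min at 37 °C. Then pNPP (100 mmol/L stock) added, 10 min at 37 °C. Stopped with NaHCO3; p-nitrophenol read at 405 nm. IC50 by fitting concentration–inhibition curves; triplicate points.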
# [2] = molecular target: T2, SHP1 (Homo sapiens, UniProt P29350); experiment: PTP selectivity panel; assay type: biochemical
# T2 sequence (P29350 244-515 limits assumed): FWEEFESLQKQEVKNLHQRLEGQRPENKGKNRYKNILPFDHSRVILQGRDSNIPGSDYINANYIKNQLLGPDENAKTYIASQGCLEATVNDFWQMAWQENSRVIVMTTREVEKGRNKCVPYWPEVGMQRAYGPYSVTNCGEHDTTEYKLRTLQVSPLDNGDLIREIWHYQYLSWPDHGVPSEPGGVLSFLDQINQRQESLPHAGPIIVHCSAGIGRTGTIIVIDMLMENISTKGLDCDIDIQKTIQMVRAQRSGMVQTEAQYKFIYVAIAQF
# Procedure, shortened: as §1
# [3] = molecular target: T3, SHP2 (Homo sapiens, UniProt Q06124); experiment: PTP selectivity panel; assay type: biochemical
# T3 sequence (Q06124 247-517 limits assumed): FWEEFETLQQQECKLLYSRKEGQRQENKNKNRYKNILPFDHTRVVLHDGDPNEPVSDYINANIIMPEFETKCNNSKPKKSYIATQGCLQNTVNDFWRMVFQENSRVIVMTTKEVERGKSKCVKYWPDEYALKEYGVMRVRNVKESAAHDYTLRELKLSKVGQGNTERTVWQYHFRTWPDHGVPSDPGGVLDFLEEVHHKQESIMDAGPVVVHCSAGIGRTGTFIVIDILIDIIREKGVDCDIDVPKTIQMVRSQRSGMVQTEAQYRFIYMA
# Procedure, shortened: as §1
# [4] = molecular target: T4, TCPTP (Homo sapiens, UniProt P17706); experiment: PTP selectivity panel; assay type: biochemical
# T4 sequence (P17706 5-275 limits assumed): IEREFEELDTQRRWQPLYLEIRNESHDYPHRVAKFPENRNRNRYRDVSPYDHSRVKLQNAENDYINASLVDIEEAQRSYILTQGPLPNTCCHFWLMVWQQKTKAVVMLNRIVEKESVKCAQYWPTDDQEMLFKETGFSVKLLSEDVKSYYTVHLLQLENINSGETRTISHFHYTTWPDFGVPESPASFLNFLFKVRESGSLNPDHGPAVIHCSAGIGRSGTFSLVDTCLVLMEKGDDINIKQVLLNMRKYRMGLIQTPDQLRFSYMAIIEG
# Procedure, shortened: as §1
# [5] = molecular target: T5, HePTP (Homo sapiens, UniProt P35236); experiment: PTP selectivity panel; assay type: biochemical
# T5 sequence (P35236 97-350 limits assumed): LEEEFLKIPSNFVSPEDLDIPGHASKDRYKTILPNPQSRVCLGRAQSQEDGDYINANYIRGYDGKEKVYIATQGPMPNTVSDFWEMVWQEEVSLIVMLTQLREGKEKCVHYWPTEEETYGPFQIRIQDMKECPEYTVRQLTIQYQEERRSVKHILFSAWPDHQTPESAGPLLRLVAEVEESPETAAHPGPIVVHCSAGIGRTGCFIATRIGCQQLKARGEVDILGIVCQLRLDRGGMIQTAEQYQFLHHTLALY
# Procedure, shortened: as §1
# [6] = tested on: T2DM mice; assay type: in vivo; conditions: for Serum TC / Serum TG / Body weight / Effect on serum TC and TG: T2DM mice; for Serum TC / Serum TG: 200 mg/kg oral once per day, mean ± SD (n=8–10); for Body weight: 200 mg/kg oral once a day for 8 weeks; for Effect on serum TC and TG: 200 mg/kg oral, 8 weeks
# Procedure, shortened: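 Male Kunming mice (8 weeks, 18–22 g) fed high-fat diet (20% sucrose, 10% lard, 2.5% cholesterol, 1% sodium cholate, 66.5% chow) for 4 weeks. After an 8 h fast, STZ 35 mg/kg i.p. in citrate-buffered saline pH 4.4, daily for 1 week. Test compound by oral gavage daily for 8 weeks, DMSO stock diluted in 0.9% saline; saline vehicle. Weekly 8-h-fasted tail-vein glucose (glucometer) and body weight; serum TG/TC by kits.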
# [7] = tested on: C2C12 cells; experiment: MTT cytotoxicity assay; assay type: cell-based; conditions: 24 hours
# Procedure, shortened: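 C2C12 cells were grown in DMEM with 10% FBS at 37 °C, 5% CO2, seeded in 96-well plates and exposed to test compound for 24 h. MTT (5 mg/mL stock) was added for 4 h at 37 °C. Formazan was dissolved in DMSO and read at 490 nm. Viability is relative to untreated control (100%). Six wells per treatment; three independent experiments.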
# [8] = tested on: insulin signaling (IRβ, AKT, ERK1/2, phosphotyrosine) in adipose tissue, skeletal muscle, and liver; experiment: Western blot of insulin signaling in tissues of T2DM mice; assay type: in vivo; conditions: 200 mg/kg, 8 weeks
# Procedure, shortened: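 After 8 weeks of dosing, subcutaneous adipose, skeletal muscle and liver were snap-frozen and homogenised in SDS sample buffer lacking bromophenol blue, then spun 12,000 × g, 20 min, 4 °C. 20 µg protein run on 8–10% SDS-PAGE. Membranes blocked 2 h in 3% BSA/TBST; primaries overnight at 4 °C, HRP secondaries 2 h. ECL and densitometry; phospho normalised to total, normal mice = 100%; n=3.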
# [9] = tested on: insulin signaling (IRβ, AKT, ERK1/2, GLUT4, phosphotyrosine) in C2C12 myotubes; experiment: Western blot of insulin signaling in insulin-stimulated C2C12 myotubes; assay type: cell-based
# Procedure, shortened: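 C2C12 myoblasts at 75% confluence were differentiated in DMEM with 2% horse serum for 4–6 days. Myotubes were pretreated 1 h with test compound (in DMSO), then given 10 nM insulin for 10 min. Whole-cell lysates and plasma-membrane fractions were blotted (10% SDS-PAGE) for phospho/total IRβ, AKT, ERK1/2, GLUT4, phosphotyrosine and actin; ECL detection. Phospho normalised to total, expressed as fold of insulin alone; n=3.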
# [10] = tested on: PTP1B−/− mice; experiment: Honokiol treatment of PTP1B gene knockout mice; assay type: in vivo; conditions: pre-experiments, Figure S2
# [11] = tested on: PPAR-γ; conditions: in vitro; ref Atanasov et al [18]; cited from earlier work
# [12] = tested on: L6 myotubes; conditions: ref Choi et al [19]; cited from earlier work
# [13] = tested on: murine and human adipocytes; conditions: ref Alonso-Castroa et al [20]; cited from earlier work
# [14] = honokiol 0 to 30 µM 1 hour, then 10 nM insulin 10 minutes
compound,measurement,setting,value
C=CCc1ccc(O)c(-c2ccc(O)c(CC=C)c2)c1 [Honokiol],Ki,[1],6.67 µM
same,Inhibition type on PTP1B,"[1]; Lineweaver–Burk plot, 1/v versus 1/[pNPP]",reversible competitive inhibitory activity; also recorded: competing with the substrate for the enzyme active site
same,IC50,[2],763.2 ± 5.49 µM
same,Selectivity on PTP1B over SHP1,[2]; from IC50 values,~ 12 fold
same,IC50,[3],785.5 ± 6.83 µM
same,Selectivity on PTP1B over SHP2,[3]; from IC50 values,~ 12 fold
same,IC50,[4],604.4 ± 4.89 µM
same,Selectivity on PTP1B over TCPTP,[4]; from IC50 values,approximately ninefold
same,IC50,[5],890 ± 9.46 µM
same,Selectivity on PTP1B over HePTP,[5]; from IC50 values,~ 14 fold
same,Serum TC,[6]; 0 week,3.62 ± 0.15 mmol/L
same,Serum TG,[6]; 0 week,0.51 ± 0.03 mmol/L
same,Serum TC,[6]; 8 week,3.67 ± 0.16 mmol/L
same,Serum TG,[6]; 8 week,0.48 ± 0.03 mmol/L
same,Body weight,[6],decreased at early treatment and then gradually increased
same,Effect on serum TC and TG,[6],does not affect TC and TG
same,Macroscopic organ toxicity,"[6]; brain, heart, kidneys, liver, spleen, stomach, large and small intestine, and lungs",no macroscopic toxicity
same,Dose with the most significant hypoglycemic effects (pre-experiments),"[6]; series 10, 50, 100, 150, 200, 250, and 300 mg/kg, data not shown",200 mg/kg
same,Maximum concentration without cytotoxicity,[7],40 µM
same,"Serine phosphorylation of AKT in adipose tissue, skeletal muscle, and liver",[8],enhanced
same,"Tyrosine phosphorylation of ERK in adipose tissue, skeletal muscle, and liver",[8],enhanced
same,Tyrosine phosphorylations of cellular proteins,[9],enhanced
same,Insulin-induced GLUT4 level in the plasma membrane fraction,[9]; GLUT4 in whole cell lysates not altered,dose-dependently increased
same,Insulin-stimulated tyrosine phosphorylation of ERK,[9]; [14],enhances
same,Insulin-stimulated tyrosine phosphorylation of IRβ,[9]; [14],largely enhanced
same,Serine phosphorylation of AKT,[9]; [14],enhances
same,Blood glucose in PTP1B−/− mice,[10],cannot affect; also recorded: No hypoglycemic potency
same,Body weight in PTP1B−/− mice,[10],No potency of honokiol on the amelioration of body weight
same,PPAR-γ activation,[11],novel nonadipogenic partial PPAR-γ activator
same,Glucose uptake,[12],stimulates glucose uptake
same,Glucose uptake,[13],stimulates glucose uptake
"CN(C)C(=N)N=C(N)N [Metformin, reference compound]",Serum TC,[6]; 0 week,3.70 ± 0.31 mmol/L
same,Serum TG,[6]; 0 week,0.54 ± 0.02 mmol/L
same,Serum TC,[6]; 8 week,3.57 ± 0.11 mmol/L
same,Serum TG,[6]; 8 week,0.49 ± 0.04 mmol/L
same,Body weight,[6],stable body weight
same,Effect on serum TC and TG,[6],no significant difference
